# Source: PubChem BioAssay (several laboratories)
# An excerpt weighted towards active compounds, which were near 2.6% of everything screened.
# SENP7 inh: inhibitors of human SENP7 protease; recombinant SENP7, Z-RLRGG-aminoluciferin luminescence, 40 min; inhibition, % at 5 µM; 330,000 compounds, 1.5% hits; AID 434973;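 active = inhibition above about 50% at the single test dose, limit read from the data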;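 also: plate controls were DMSO with enzyme for no effect and no enzyme buffer wells for full effect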
# Target sequence (Q9BQF6 706-1050 limits assumed): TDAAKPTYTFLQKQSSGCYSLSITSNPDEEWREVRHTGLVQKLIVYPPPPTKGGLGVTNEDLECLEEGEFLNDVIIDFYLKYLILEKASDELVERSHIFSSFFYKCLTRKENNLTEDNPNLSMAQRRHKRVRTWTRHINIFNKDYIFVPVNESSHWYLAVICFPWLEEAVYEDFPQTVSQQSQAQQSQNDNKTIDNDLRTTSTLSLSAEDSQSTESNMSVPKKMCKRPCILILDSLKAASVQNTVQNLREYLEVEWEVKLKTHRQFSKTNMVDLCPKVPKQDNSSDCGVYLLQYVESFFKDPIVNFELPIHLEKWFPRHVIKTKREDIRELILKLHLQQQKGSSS
# SENP1 inh: SENP1 (human) catalytic domain inhibition. Q9P0U3. recombinant SENP1 catalytic domain, CyPet-SUMO1-YPet FRET cleavage. inhibition, % at 10 µM. 360,000 compounds, 0.21% hits. AID 624204;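 active = inhibition at least 30% at 10 µM, raw YFP signal under a set limit, fluorescence ratio 0.5 to 1.5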;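 also: 0% = enzyme with DMSO and 100% = no enzyme wells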
#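 Test system: recombinant human SENP1 catalytic domain, His6-tagged / Medium: pH 8 Tris buffer with EDTA, NaCl, BME, BSA, NP40, catalase / Also added: SUMO1 FRET substrate flanked by Cypet and Ypet, 25 nM / Times: 50 min reaction at room temperature / Signal: FRET, CFP and YFP emission / Control set: no-enzyme low control and enzyme-plus-DMSO high control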
# SENP8 block-1: blocks human SENP8 cleavage of Nedd8 substrate. 360,000 compounds, 0.64% hits. AID 602440. inhibition, % at 20 µM. Q96LD8. recombinant SENP8, Nedd8 substrate fluorescence; in the data active = inhibition mostly above about 40%, no sharp cut-off; inactive = mostly below about 27%
# Target sequence (Q96LD8 whole entry, looked up): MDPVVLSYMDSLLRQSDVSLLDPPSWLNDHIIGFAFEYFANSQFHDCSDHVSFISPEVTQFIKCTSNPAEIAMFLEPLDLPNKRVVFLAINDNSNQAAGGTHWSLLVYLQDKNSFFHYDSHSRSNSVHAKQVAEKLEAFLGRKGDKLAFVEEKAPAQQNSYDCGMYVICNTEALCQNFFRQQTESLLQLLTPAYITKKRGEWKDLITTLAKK
# SENP8 block-2: inhibitors of human SENP8 protease. purified SENP8, Z-RLRGG-aminoluciferin cleavage, luminescence. inhibition, % at 10 µM. 330,000 compounds, 1.2% hits; in the data active = inhibition above about 50%
# SENP6 block: SENP6 protease inhibition; Recombinant SENP6 catalytic domain, aminoluciferin luminescence; inhibition, % at 10 µM; 330,000 compounds, 1.8% hits;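 active = inhibition above about 50% at the single tested dose, limit read from the data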;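 also: plate controls were DMSO wells with enzyme for no effect and DMSO wells lacking enzyme for full effect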
# Platelet DG rel: platelet dense granule release activity; human platelet-rich plasma, SFLLRN dense granule ATP release, luminescence; inhibition, %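 (compounds screened at 7.5 µM in platelet-rich plasma)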; 300,000 compounds, 0.22% hits; AID 1663;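 active = mean replicate score, as percent of positive control, at or above 50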
# SENP8 inh conf: confirmation of human SENP8 protease inhibitors | shares compounds with SENP8 block-1 | purified SENP8, Nedd8-AMC/pro-Nedd8 cleavage fluorescence, 30 min | inhibition, % at 25 µM | 1,400 compounds, 15% hits | AID 624319; in the data active = inhibition mostly above about 39%, no sharp cut-off; inactive = mostly below about 34%
# SENP1 conf: confirmation of human SENP1 SUMO protease inhibitors | recombinant SENP1, CyPet-SUMO1-YPet FRET cleavage | inhibition, % at 10 µM | shares compounds with SENP1 inh | 520 compounds, 34% hits; in the data active = inhibition mostly above about 35%, no sharp cut-off; inactive = mostly below about 32%;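 also: 0% = enzyme with DMSO and 100% = no enzyme control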
# SENP1 kinetic: confirmation of human SENP1 SUMO protease inhibitors, kinetic; AID 651690; shares compounds with SENP1 inh; inhibition, % at 10 µM; recombinant SENP1, CyPet-SUMO1-YPet FRET kinetic cleavage; 520 compounds, 26% hits; in the data active = inhibition mostly above about 32%, no sharp cut-off; inactive = mostly below about 29%;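 also: 0% = DMSO with enzyme and 100% = no enzyme substrate only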
# * marks the source's active call; other numbers are inactive results; . = no result shown.
SMILES,SENP7 inh,SENP1 inh,SENP8 block-1,SENP8 block-2,SENP6 block,Platelet DG rel,SENP1 conf,SENP1 kinetic,others
COc1cc(/C=C2\SC(=Nc3c(C)n(C)n(-c4ccccc4)c3=O)NC2=O)ccc1O,.,42*,-2,.,.,.,59*,41*,
O=C(CCSCCc1ccncc1)NCCCN1CCOCC1,4,-1,30,5,-13,10,.,.,
CC(=O)c1c(O)c(C)c(O)c2c1OC1=CC(=O)/C(=C(/C)N)C(=O)C12C (stereo not given),.,2,7,.,.,.,.,.,
C/C(=N\NC(=O)c1ccc(O)cc1)c1ccc(N2CCOCC2)cc1,-2,0,-260,2,-3,3,.,.,
Cc1ccccc1-n1cc(C(=O)c2cc(Cl)ccc2O)cc(C#N)c1=O,-4,43*,20,-8,-19,1,35,24,
CCC(=O)NC(=S)Nc1ccc(NC(=O)c2ccc([N+](=O)[O-])cc2Cl)cc1,1,4,43*,7,5,9,.,.,SENP8 inh conf=8
COc1ccc(C2CC(=O)c3c(O)cc(O)cc3O2)cc1O (stereo not given),.,2,41*,.,.,.,.,.,SENP8 inh conf=8
Cc1cc(Br)ccc1-n1[nH]c(C)c(C=Nc2cccc3nsnc23)c1=O,14,40*,54*,12,14,10,6,6,SENP8 inh conf=12
Cc1ccc(S(=O)(=O)N2CCN(CC(O)CN3CCOCC3)CC2)cc1 (stereo not given),0,2,3,2,-15,.,.,.,
COc1ccc(-c2cnnc(N/N=C/c3ccc(-c4ccc([N+](=O)[O-])cc4)o3)n2)cc1,.,36*,25,.,.,.,-2,9,
Cc1ccc(S(=O)(=O)NCC(c2ccco2)N2CCc3ccccc3C2)cc1 (stereo not given),4,-1,4,1,-3,1,.,.,
Oc1ccc(C=NN=C2c3ccccc3-c3ccccc32)c(O)c1,.,71*,32,.,.,.,78*,51*,
O=C1Cc2ccccc2C(=O)N1,.,-9,81*,.,.,.,.,.,SENP8 inh conf=84*
COc1ccc([N+](=O)[O-])cc1NC(=O)COC(=O)c1ccccn1,-6,4,19,-3,8,11,.,.,
CCn1c(C)nc2cc(C(=O)N/N=C/c3ccc(N4CCOCC4)cc3)ccc21,3,35*,-368,-2,13,11,28,26,
COc1ccccc1C(C)Nc1ccc(S(=O)(=O)N2CCN(C)CC2)cc1[N+](=O)[O-] (stereo not given),-1,2,39*,6,16,.,.,.,SENP8 inh conf=13
Cc1cc(C(=O)N/N=C/c2cc(Cl)cc([N+](=O)[O-])c2O)n[nH]1,-6,5,25,-1,-1,7,.,.,
CC(=O)c1cccc(NC(=O)c2ccc(CN3CCc4ccccc4C3)cc2)c1,-1,2,22,9,12,-1,.,.,
CN(C)c1cccc2c(S(=O)(=O)N3CCCC3)cccc12,7,24,-183,8,13,-11,.,.,
O=S(=O)(N/N=C/c1ccc(N2CCOCC2)cc1)c1ccccc1,2,37*,13,8,-35,1,32,25,
O=C(Nc1c(-c2ccccc2)[nH][nH]c1=O)c1cccc(C(F)(F)F)c1,.,3,49*,.,.,.,.,.,SENP8 inh conf=13
CC1CCc2nc(NC(=O)Nc3ccc4c(c3)OCO4)sc2C1 (stereo not given),2,3,42*,2,-8,3,.,.,SENP8 inh conf=9
C/C(=N\NC(=O)c1ccc(C)cc1C)c1ccc2c(c1)Nc1ccccc1S2,9,61*,7,-6,0,-6,6,-6,
N#Cc1ccc(-c2nc3ccc(Br)cn3c2Cc2ccccc2C(F)(F)F)cc1,.,45*,-49,.,.,.,44*,36*,
CCN1CCN(C(=O)COCc2cc(-c3ccc4c(c3)OCO4)on2)CC1,-8,1,4,3,-8,4,.,.,
SMILES,SENP7 inh,SENP1 inh,SENP8 block-1,SENP8 block-2,SENP6 block,Platelet DG rel,SENP1 conf,SENP1 kinetic,others
COc1ccccc1Cc1c(-c2cccc(Cl)c2)nc2ccc(Br)cn12,.,37*,-37,.,.,.,-9,-2,
COc1cccc(N2C(=O)C(CC(=O)Nc3ccc(F)cc3)N(C3CCCCC3)C2=O)c1 (stereo not given),-2,2,46*,8,-1,-6,.,.,SENP8 inh conf=5
COCCCN1C(=O)C(=O)/C(=C(/O)c2ccc(S(=O)(=O)N3CCCCC3)cc2)C1c1ccc(O)c(OC)c1 (stereo not given),0,5,12,2,14,5,.,.,
CN(C)CCCN(C(=O)c1ccc2c(c1)OCCO2)c1nc2cc3c(cc2s1)OCO3,9,2,10,2,-12,0,.,.,
O=C1C(=O)c2ccccc2C(O)=C1c1ccccc1F,4,2,12,0,-17,12,.,.,
COc1ccc(S(=O)(=O)N2CCN(Cc3c[nH]c4ccccc34)CC2)cc1,-1,5,24,1,15,2,.,.,
Nc1nc(N=Nc2ccc(O)cc2)cc(=O)[nH]1,.,72*,38,.,.,.,65*,44*,
O=C(NC[C@@H]1CCCO1)c1cccc2c1C(=O)c1ccc(N3CCOCC3)cc1S2(=O)=O,12,76*,4,6,2,.,64*,41*,
CCOc1ccccc1NC(=O)c1cc(C(=O)c2cc(OC)ccc2O)coc1=N,3,46*,18,-2,-2,9,16,16,
O=C(NCCCl)c1ccc(OCc2ccccc2)cc1Cl,11,-1,15,-4,14,-29,.,.,
O=C(O)c1ccccc1C(=O)Nc1ccccc1NC(=O)c1ccccc1C(=O)O,3,88*,-5,-6,-5,9,-7,-1,
Cc1nc2ccc(NC(=O)c3ccccc3)cc2s1,1,-1,2,4,-11,-3,.,.,
COc1ccc(CN(C)CC(=O)Nc2ccccc2C(=O)NC2CC2)cc1OC,4,0,2,5,-6,.,.,.,
O=C(OCc1csc(-c2ccccc2)n1)C1=NN(c2ccccc2)C(=O)CC1,5,0,-2,2,-2,.,.,.,
CCOc1ccc2nc(NC(=O)COc3ccc(N(C)S(=O)(=O)c4ccc(C)cc4)cc3)sc2c1,-2,1,18,1,-12,-12,.,.,
O=C(NNS(=O)(=O)c1ccccc1)c1csc(-c2cccnc2)n1,-1,2,26,7,-8,-5,.,.,
Cc1ccc(S(=O)(=O)N[C@@H](CC(C)C)C(=O)N2CCC(C(=O)N[C@@H](Cc3ccccc3)C(=O)O)CC2)cc1,-6,6,65*,3,11,-1,.,.,SENP8 inh conf=7
